Key:
KB [1] = assay: Antiproliferative activity against human KB cells after 72 hrs by fluorescence method; format: functional, cell-based
Procedure, shortened: (§1)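 KB cells. Growth inhibition was recorded as a percentage at fixed 10 and 1 μM concentrations, with IC50 determined separately for selected compounds.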

[2] = Antiproliferative activity against human MCF7/R cells at 1 uM after 72 hrs by fluorescence method; format: functional; conditions: MCF7R, read-out: GI
Procedure, shortened: (§2)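 Panel of HCT116, MCF7 and HL60 cancer cells, each paired with a resistant counterpart (HCT15, MCF7R, HL60R). Growth inhibition was recorded as a percentage at 10 and 1 μM of test compound.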

HCT-15 [3] = assay: Antiproliferative activity against human HCT15 cells at 1 uM after 72 hrs by fluorescence method; format: functional; conditions: HCT-15, 72 h, read-out: GI; procedure, shortened: as §2
KB [4] = assay: Antiproliferative activity against human KB cells at 10 uM after 72 hrs by fluorescence method; format: functional; conditions: read-out: GI; procedure, shortened: as §1
[5] = Antiproliferative activity against human HL60R cells at 10 uM after 72 hrs by fluorescence method; format: functional; conditions: read-out: GI; procedure, shortened: as §2
HL-60 [6] = assay: Antiproliferative activity against human HL60 cells at 10 uM after 72 hrs by fluorescence method; format: functional; conditions: HL-60, 72 h, read-out: GI; procedure, shortened: as §2
HCT-116 [7] = assay: Antiproliferative activity against human HCT116 cells at 10 uM after 72 hrs by fluorescence method; format: functional; conditions: HCT-116, 72 h, read-out: GI; procedure, shortened: as §2
[8] = Antiproliferative activity against human MCF7/R cells at 10 uM after 72 hrs by fluorescence method; format: functional; conditions: MCF7R, read-out: GI; procedure, shortened: as §2
MCF7 [9] = assay: Antiproliferative activity against human MCF7 cells at 1 uM after 72 hrs by fluorescence method; format: functional; conditions: MCF7, 72 h, read-out: GI; procedure, shortened: as §2
HCT-15 [10] = assay: Antiproliferative activity against human HCT15 cells at 10 uM after 72 hrs by fluorescence method; format: functional; conditions: HCT-15, 72 h, read-out: GI; procedure, shortened: as §2
HCT-116 [11] = assay: Antiproliferative activity against human HCT116 cells at 1 uM after 72 hrs by fluorescence method; format: functional; conditions: HCT-116, 72 h, read-out: GI; procedure, shortened: as §2
MCF7 [12] = assay: Antiproliferative activity against human MCF7 cells at 10 uM after 72 hrs by fluorescence method; format: functional; conditions: MCF7, 72 h, read-out: GI; procedure, shortened: as §2
HL-60 [13] = assay: Antiproliferative activity against human HL60 cells at 1 uM after 72 hrs by fluorescence method; format: functional; conditions: HL-60, 72 h, read-out: GI; procedure, shortened: as §2
[14] = Inhibition of tubulin polymerization
KB [15] = assay: Antiproliferative activity against human KB cells at 1 uM after 72 hrs by fluorescence method; format: functional; conditions: read-out: GI; procedure, shortened: as §1
[16] = Antiproliferative activity against human HL60R cells at 1 uM after 72 hrs by fluorescence method; format: functional; conditions: read-out: GI; procedure, shortened: as §2

SMILES	IC50 (KB [1]) [µM]	inhibition of growth at 1 µM [2] [%]	inhibition of growth at 1 µM (HCT-15 [3]) [%]	inhibition of growth at 10 µM (KB [4]) [%]	inhibition of growth at 10 µM [5] [%]	inhibition of growth at 10 µM (HL-60 [6]) [%]	inhibition of growth at 10 µM (HCT-116 [7]) [%]	inhibition of growth at 10 µM [8] [%]	inhibition of growth at 1 µM (MCF7 [9]) [%]	inhibition of growth at 10 µM (HCT-15 [10]) [%]	inhibition of growth at 1 µM (HCT-116 [11]) [%]	inhibition of growth at 10 µM (MCF7 [12]) [%]	inhibition of growth at 1 µM (HL-60 [13]) [%]	IC50 [14] [µM]	inhibition of growth at 1 µM (KB [15]) [%]	inhibition of growth at 1 µM [16] [%]
O=C1NC2CCc3cccc(c32)-c2c1[nH]c1ccccc21 (centres undefined)	0.9	67	75	81	81	90	80	72	46	87	64	39	83	5.3	63	70
O=C1c2[nH]c3ccccc3c2-c2ccccc2C2CCCN12 (centres undefined)	5	56	78	100	80	84	81	75	28	84	64	55	49	4.2	27	49
CC[C@H]1c2ccccc2-c2c([nH]c3ccccc23)C(=O)N1C	0.002	75	92	100	89	100	100	92	85	100	91	96	85	4.1	100	70
CC[C@@H]1NC(=O)c2[nH]c3ccccc3c2-c2ccccc21	0.035	84	94	100	95	100	100	96	82	100	85	92	90	1.8	100	78

From ChEMBL document CHEMBL2010708, “Rigid Analogues of Antimitotic Indolobenzazepinones: New Insights into Tubulin Binding via Molecular Modeling” (ACS Med Chem Lett, 2011)
